# Source: ChEMBL document CHEMBL1126218, “N-(5,5-diacetoxypent-1-yl)doxorubicin: a new intensely potent doxorubicin analogue” (J Med Chem, 1992)
# Several values for one entry are separate records, joined by “and”; a condition that tells them apart may be missing. Equal values may be shown once.
# Columns and labels:
# CHO [1] = assay: The compound was tested in vitro for growth inhibition of Chinese Hamster Ovary(CHO) cells; type: functional, cell-based; settings: Cricetulus griseus
# Procedure, shortened: (§1)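 Exponentially growing CHO cells, or the P-glycoprotein-overexpressing doxorubicin-resistant CHO/DOX subline, were seeded at 1.5 × 10⁴ cells/mL in McCoy's 5A with 10% FCS. They were exposed to at least 7 concentrations (2 × 10⁻¹² to 2 × 10⁻⁵ M) for 6 days at 37 °C. Cells were then formaldehyde-fixed, crystal-violet-stained and counted microscopically. IC50 (50% growth inhibition versus untreated controls) was taken from dose–response curves, mean of duplicates.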
# CHO [2] = assay: The compound was tested in vitro for growth inhibition of subline (CHO/DOX) with acquired resistance to doxorubicin; type: functional, cell-based; settings: Cricetulus griseus; procedure, shortened: as §1
# carboxylate esterase [3] = assay: Half life period in the absence or presence of pig liver carboxylate esterase at 25 degrees C in aqueous solution of C + esterase (2-fold unit equiv); type: ADME
# Procedure, shortened: (§2)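 Drug at 20 μM in 0.05 M phosphate buffer, pH 7.4, pre-equilibrated, then given porcine liver carboxylate esterase (200 units/mg) at 2, 5, 10 or 20 units per μmol substrate. At 0.25–60 min samples were vortexed and centrifuged, and the supernatant measured for parent drug by C-18 HPLC. Half-life came from pseudo-first-order least-squares regression.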
# [4] = Half life period in the absence or presence of pig liver carboxylate esterase at 25 degrees C in aqueous solution of 0.05 M acetate buffer at pH 4.0; type: ADME; settings: in vivo
# Procedure, shortened: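 Drug at 20 μM in 0.05 M acetate buffer, pH 4.0, no enzyme. Aliquots were taken at set times (about 2–250 h) and the parent drug measured by reverse-phase C-18 HPLC (CH3CN–0.05 N acetate pH 4.0, 2:3). Half-life came from linear least-squares regression of pseudo-first-order loss.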
# carboxylate esterase [5] = assay: Half life period in the absence or presence of pig liver carboxylate esterase at 25 degrees C in aqueous solution of C + esterase (5-fold unit equiv); type: ADME; procedure, shortened: as §2
# carboxylate esterase [6] = assay: Half life period in the absence or presence of pig liver carboxylate esterase at 25 degrees C in aqueous solution of C + esterase (10-fold unit equiv); type: ADME; procedure, shortened: as §2
# carboxylate esterase [7] = assay: Half life period in the absence or presence of pig liver carboxylate esterase at 25 degrees C in aqueous solution of C + esterase (20-fold unit equiv); type: ADME; procedure, shortened: as §2
# [8] = Half life period in the absence or presence of pig liver carboxylate esterase at 25 degrees C in aqueous solution of 0.05 M phosphate buffer at pH 7.4; settings: 0.05 M phosphate buffer (aqueous solution)
half-life (carboxylate esterase [3]) [min],T1/2 [4],half-life (carboxylate esterase [5]) [min],half-life (carboxylate esterase [6]) [min],half-life (carboxylate esterase [7]) [min],half-life [8] [min],SMILES,IC50 (CHO [1]) [nM],IC50 (CHO [2]) [nM]
,,,,,,COc1cccc2c1C(=O)c1c(O)c3c(c(O)c1C2=O)C[C@@](O)(C(=O)CO)C[C@@H]3O[C@H]1C[C@H](N)[C@H](O)[C@H](C)O1 [DOXORUBICIN],60,6000
27,> 10 days and 4.04 days,4,1,0.333,1440,COc1cccc2c1C(=O)c1c(O)c3c(c(O)c1C2=O)CC(O)(C(=O)CO)CC3OC1CC(NCCCCC(OC(C)=O)OC(C)=O)C(O)C(C)O1.Cl (centres undefined),0.4,0.7
,,,,,,COc1cccc2c1C(=O)c1c(O)c3c(c(O)c1C2=O)CC(O)(C(=O)CO)CC3OC1CC(NCCCCCOC(C)=O)C(O)C(C)O1 (centres undefined),83,350
,,,,,,CCCCCNC1CC(OC2CC(O)(C(=O)CO)Cc3c(O)c4c(c(O)c32)C(=O)c2c(OC)cccc2C4=O)OC(C)C1O (centres undefined),57,420
